Reference: ChEMBL document CHEMBL6127097, “Structure-Guided Discovery of cis-Hexahydro-pyrido-oxazinones as Reversible, Drug-like Monoacylglycerol Lipase Inhibitors” (J Med Chem, 2024)
Values after ≈ are worked out from the molar mass of the structure shown. Active and inactive are the calls of the source.

Legend:
[1] = Genotoxicity in Salmonella typhimurium by Ames test; assay type: toxicity; settings: salmonella enterica subsp. enterica serovar typhimurium
[2] = Ratio of drug concentration in Wistar rat brain to plasma at 10 mg/kg, ip measured upto 7 hrs by LC-MS/MS analysis; assay type: ADME, organism-based
Method in brief: (§1)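 Male Wistar rats, single dose. i.v. in NMP/0.9% NaCl 30:70; p.o. and i.p. in NMP/HPMC/diisooctyl sulfosuccinate 10:90; 3 per i.v./p.o. group, 6 i.p. K2EDTA plasma sampled 0.083–7 h, plus 24 h for i.v./p.o.; brain and CSF at 1, 2, 7 h (i.p. only). LC-MS/MS, noncompartmental analysis.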

[3] = Clearance in rat hepatocytes assessed per 10 million cells; assay type: ADME, cell-based, Hepatocyte
[4] = Plasma protein binding in human assessed as fraction unbound by equilibrium dialysis based LC-MS/MS method; assay type: ADME, cell-free
Method in brief: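 Equilibrium dialysis across a 12–14 kDa cutoff membrane in a Teflon 96-well device. Pooled frozen plasma is adjusted to pH 7.4 and spiked at 1000 nM initial total, against Soerensen buffer pH 7.4. Incubation is 5 h at 37 °C, 5% CO2, with diazepam control in each well. %fu = 100 × buffer/matrix concentration after dialysis; recovery accepted at 80–120%.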

[5] = Cmax in Wistar rat at 10 mg/kg, ip measured upto 24 hrs by LC-MS/MS analysis; assay type: ADME, organism-based; settings: in vivo
[6] = Average drug concentration in mouse plasma at 10 mg/kg, ip measured after 4 hrs; assay type: ADME, organism-based; settings: in vivo
Method in brief: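 Mice received 3, 10 or 30 mg/kg i.p. The compound was dissolved in DMSO/Tween 80 (1:1) and diluted with 8 parts saline (NaCl/DMSO/TW80 80/10/10). Plasma was taken 4 h after injection and average concentrations reported.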

[7] = Drug concentration in mouse CSF at 10 mg/kg, ip measured after 4 hrs; assay type: ADME, organism-based, Cerebrospinal fluid; settings: read-out: Ct
[8] = Tmax in Wistar rat at 5 mg/kg, po measured upto 24 hrs by LC-MS/MS analysis; assay type: ADME, organism-based; settings: in vivo; method in brief: as §1
[9] = Oral bioavailability in Wistar rat at 5 mg/kg measured upto 24 hrs by LC-MS/MS analysis; assay type: ADME, organism-based; settings: in vivo; method in brief: as §1
mouse P-gp = assay: Apparent permeability across apical to basolateral side in pig LLC-PK1 cells expressing mouse P-gp; assay type: ADME, cell-based, Sus scrofa
Method in brief: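 LLC-PK1 porcine kidney cells transfected with human or mouse P-gp were grown as polarized monolayers on filter membranes. Compound was dosed to the apical side and receiver appearance followed over 3 h at 37 °C. A→B Papp was measured with the P-gp inhibitor zosuquidar present at 1 µM.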

[10] = Chemical stability at pH 4 incubated for 2 hrs; assay type: physicochemical; settings: buffer, pH 4, 2 h
Method in brief: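 Compound was held in aqueous buffer at the stated pH for 2 h at 37 °C.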

[11] = Aqueous solubility of compound in phosphate buffer at pH 6.5 by HPLC or MS/MS analysis; assay type: physicochemical; settings: buffer
Method in brief: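 Lyophilization solubility assay (LYSA) starting from a 10 mM DMSO stock. DMSO was removed by centrifugal vacuum evaporation, then 0.05 M phosphate buffer pH 6.5 was added and samples sonicated. Filtrates were analysed by MS/MS and/or HPLC against a 4- to 7-point calibration curve.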

[12] = molecular target: T1, Monoglyceride lipase (Mus musculus) (UniProt O35678); assay: In vivo receptor occupancy at MAGL receptor in mouse at 30 mg/kg, ip measured after 8 hrs; assay type: functional, organism-based
T1 sequence (whole entry): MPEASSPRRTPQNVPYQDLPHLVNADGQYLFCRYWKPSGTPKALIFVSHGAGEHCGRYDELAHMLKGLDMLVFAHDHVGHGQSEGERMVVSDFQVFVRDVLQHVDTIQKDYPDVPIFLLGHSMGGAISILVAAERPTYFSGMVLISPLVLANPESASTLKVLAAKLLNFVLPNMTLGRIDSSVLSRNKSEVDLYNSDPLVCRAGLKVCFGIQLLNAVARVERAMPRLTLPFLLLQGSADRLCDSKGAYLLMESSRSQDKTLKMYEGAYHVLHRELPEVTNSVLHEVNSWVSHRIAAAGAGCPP
Method in brief: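 Mice dosed 30 mg/kg i.p. in NaCl/DMSO/TW80 (80/10/10). Brain proteome was prepared at set time points over 24 h and MAGL occupancy read by activity-based protein profiling.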

Mus musculus = organism: Mus musculus; assay: Inhibition of DAGL in mouse brain lysates at 10 uM by ABPP assay; assay type: subcellular
Method in brief: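 Gel-based activity-based protein profiling of hydrolases, with the inhibitor at 10 µM.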

[13] = molecular target: T2, Monoglyceride lipase (Rattus norvegicus) (UniProt Q8R431); assay: Binding affinity to rat MAGL assessed as association rate constant by SPR analysis
T2 sequence (whole entry): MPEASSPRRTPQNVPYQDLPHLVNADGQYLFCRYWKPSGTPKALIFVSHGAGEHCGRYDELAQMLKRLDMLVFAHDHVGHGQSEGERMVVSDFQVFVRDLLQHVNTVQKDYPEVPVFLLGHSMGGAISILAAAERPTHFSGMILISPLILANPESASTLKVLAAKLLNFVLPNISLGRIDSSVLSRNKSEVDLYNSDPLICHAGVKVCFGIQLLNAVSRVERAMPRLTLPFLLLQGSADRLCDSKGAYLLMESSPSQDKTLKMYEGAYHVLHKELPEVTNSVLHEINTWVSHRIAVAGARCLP
Method in brief: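 Human or rat MAGL was immobilized by amine coupling without ethanolamine quenching. Runs were done at 18 °C in 10 mM HEPES, 150 mM NaCl, 0.05% P20, 50 µM EDTA, pH 7.4, with 1% DMSO. Single-cycle kinetics used five concentrations, top 1 µM in 2-fold steps, at 30 µL/min, giving kon, koff and Kd.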

Kp at 7 h [2] | hepatocyte CLint [3] | fraction unbound [4] | Cmax [5] | Cave [6] | concentration at 4 h [7] | Tmax [8] | bioavailability [9] | Papp A→B (mouse P-gp) | Stability [10] | solubility [11] | Activity [12] | inhibition (Mus musculus) | K [13] | Structure (SMILES) | Activity [1]
1.1 | 4 µL/min/10^7 cells | 0.043 | 12200 ng/mL | 7.496 µM | 123 nM | 6 h | 115% | 24.4 ×10⁻⁶ cm/s | Stable | 231 µg/mL (≈ 543 µM) |  |  |  | O=C1CO[C@H]2CCN(C(=O)N3CCC(Cc4ccc(C(F)(F)F)cc4)CC3)C[C@H]2N1 [listing 1 of 2 here] | Non-Toxic
 |  |  |  |  |  |  |  |  |  |  | 92% | inactive | 2.6 10^5/M/s | O=C1CO[C@H]2CCN(C(=O)N3CCC(Cc4ccc(C(F)(F)F)cc4)CC3)C[C@H]2N1 [listing 2 of 2 here] | 
